# Assay results taken from the M2OR odorant receptor database.
# How the values were obtained:
# Conditions in all cases: stereoisomer not certain
# OR5AN1 (Homo sapiens) = target: T1, OR5AN1 (Homo sapiens) (UniProt Q8NGI8)
# T1 sequence (whole entry): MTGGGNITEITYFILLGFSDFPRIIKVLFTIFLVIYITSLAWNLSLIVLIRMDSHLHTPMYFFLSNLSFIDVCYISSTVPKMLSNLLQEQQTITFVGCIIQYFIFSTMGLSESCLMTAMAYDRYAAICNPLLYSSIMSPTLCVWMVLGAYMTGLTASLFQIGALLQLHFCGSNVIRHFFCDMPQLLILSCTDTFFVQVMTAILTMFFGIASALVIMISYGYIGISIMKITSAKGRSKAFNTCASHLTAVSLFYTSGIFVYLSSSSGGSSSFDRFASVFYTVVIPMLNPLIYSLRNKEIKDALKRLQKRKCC
# In short: (§1)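 Whether a receptor–molecule pair is responsive (active) rests on the original authors' judgment that its measured signal was statistically different from baseline. Pairs without that judgment are non-responsive (inactive). Sources used varied assay methods, commonly transient luciferase assays in mammalian cell lines.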
# OR5AC1 (Homo sapiens) = OR5AC1 (Homo sapiens) (UniProt P0C628)
# In short: as §1
# OR5AC2 (Homo sapiens) = target: T2, OR5AC2 (Homo sapiens) (UniProt Q9NZP5)
# T2 sequence (whole entry): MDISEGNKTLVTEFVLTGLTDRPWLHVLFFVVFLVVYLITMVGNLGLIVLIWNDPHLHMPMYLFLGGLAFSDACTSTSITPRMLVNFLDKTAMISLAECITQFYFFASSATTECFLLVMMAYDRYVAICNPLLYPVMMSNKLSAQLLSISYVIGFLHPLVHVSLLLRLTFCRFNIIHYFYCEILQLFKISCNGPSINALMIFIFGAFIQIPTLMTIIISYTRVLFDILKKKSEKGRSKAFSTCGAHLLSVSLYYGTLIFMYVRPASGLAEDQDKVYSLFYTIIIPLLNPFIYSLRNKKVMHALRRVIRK
# In short: as §1
# OR5AK2 (Homo sapiens) = OR5AK2 (Homo sapiens) (UniProt Q8NH90)
# In short: as §1
# OR5AL1 (Homo sapiens) = OR5AL1 (Homo sapiens) (UniProt P0C617)
# In short: as §1
# OR5AP2 (Homo sapiens) = OR5AP2 (Homo sapiens) (UniProt Q8NGF4)
# In short: as §1
# OR5AR1 (Homo sapiens) = OR5AR1 (Homo sapiens) (UniProt Q8NGP9)
# In short: as §1
# OR5AS1 (Homo sapiens) = OR5AS1 (Homo sapiens) (UniProt Q8N127)
# In short: as §1
# OR5AU1 (Homo sapiens) = OR5AU1 (Homo sapiens) (UniProt Q8NGC0)
# In short: as §1
# OR5B12 (Homo sapiens) = OR5B12 (Homo sapiens) (UniProt Q96R08)
# In short: as §1
# 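Also: active if original authors judged signal statistically different from baseline.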
# Chain of OR5AP2 (Homo sapiens) (Q8NGF4 whole entry): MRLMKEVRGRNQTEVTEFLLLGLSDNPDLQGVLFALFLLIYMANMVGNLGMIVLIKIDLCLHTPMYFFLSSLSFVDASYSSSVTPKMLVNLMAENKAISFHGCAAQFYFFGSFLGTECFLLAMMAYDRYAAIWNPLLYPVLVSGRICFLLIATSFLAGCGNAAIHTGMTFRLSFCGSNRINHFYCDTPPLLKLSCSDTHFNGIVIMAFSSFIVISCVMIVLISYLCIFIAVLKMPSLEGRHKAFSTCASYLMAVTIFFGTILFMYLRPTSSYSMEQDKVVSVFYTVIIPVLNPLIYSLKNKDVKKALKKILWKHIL
# Chain of OR5AR1 (Homo sapiens) (Q8NGP9 whole entry): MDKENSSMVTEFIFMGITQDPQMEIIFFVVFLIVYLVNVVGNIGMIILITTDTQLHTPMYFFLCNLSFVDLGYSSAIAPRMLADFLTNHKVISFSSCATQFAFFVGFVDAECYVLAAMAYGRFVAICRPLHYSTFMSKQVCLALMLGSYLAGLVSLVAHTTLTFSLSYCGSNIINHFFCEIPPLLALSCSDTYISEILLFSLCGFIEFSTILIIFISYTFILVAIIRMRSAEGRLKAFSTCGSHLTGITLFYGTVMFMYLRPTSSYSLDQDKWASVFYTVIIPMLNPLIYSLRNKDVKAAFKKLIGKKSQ
# Chain of OR5AU1 (Homo sapiens) (Q8NGC0 whole entry): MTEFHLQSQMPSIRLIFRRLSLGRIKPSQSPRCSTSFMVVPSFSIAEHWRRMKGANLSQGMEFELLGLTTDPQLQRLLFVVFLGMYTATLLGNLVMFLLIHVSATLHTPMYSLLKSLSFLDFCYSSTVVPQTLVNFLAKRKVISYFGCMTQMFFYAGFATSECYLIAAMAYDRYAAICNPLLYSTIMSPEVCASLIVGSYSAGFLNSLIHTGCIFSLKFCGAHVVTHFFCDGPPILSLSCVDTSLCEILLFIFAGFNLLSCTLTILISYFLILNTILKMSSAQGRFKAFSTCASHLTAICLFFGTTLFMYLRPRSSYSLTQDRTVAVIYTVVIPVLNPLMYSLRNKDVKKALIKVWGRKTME
# Chain of OR5AK2 (Homo sapiens) (Q8NH90 whole entry): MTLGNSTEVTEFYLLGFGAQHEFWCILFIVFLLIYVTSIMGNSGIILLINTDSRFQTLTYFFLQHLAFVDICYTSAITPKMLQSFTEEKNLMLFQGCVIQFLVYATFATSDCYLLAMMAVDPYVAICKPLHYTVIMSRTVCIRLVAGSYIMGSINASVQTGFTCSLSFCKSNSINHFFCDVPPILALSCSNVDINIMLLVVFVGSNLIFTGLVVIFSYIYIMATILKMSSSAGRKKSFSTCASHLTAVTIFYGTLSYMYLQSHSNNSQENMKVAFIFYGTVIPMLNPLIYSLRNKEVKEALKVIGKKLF
# Chain of OR5AS1 (Homo sapiens) (Q8N127 whole entry): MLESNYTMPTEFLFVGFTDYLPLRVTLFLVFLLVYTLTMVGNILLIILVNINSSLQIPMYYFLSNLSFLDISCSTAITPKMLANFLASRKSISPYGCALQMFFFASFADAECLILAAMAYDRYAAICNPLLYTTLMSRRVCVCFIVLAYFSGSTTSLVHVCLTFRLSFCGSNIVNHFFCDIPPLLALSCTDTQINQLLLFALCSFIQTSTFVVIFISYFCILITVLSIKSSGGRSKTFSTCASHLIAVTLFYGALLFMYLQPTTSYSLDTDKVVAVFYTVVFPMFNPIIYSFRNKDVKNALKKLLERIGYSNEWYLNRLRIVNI
# Chain of OR5B12 (Homo sapiens) (Q96R08 whole entry): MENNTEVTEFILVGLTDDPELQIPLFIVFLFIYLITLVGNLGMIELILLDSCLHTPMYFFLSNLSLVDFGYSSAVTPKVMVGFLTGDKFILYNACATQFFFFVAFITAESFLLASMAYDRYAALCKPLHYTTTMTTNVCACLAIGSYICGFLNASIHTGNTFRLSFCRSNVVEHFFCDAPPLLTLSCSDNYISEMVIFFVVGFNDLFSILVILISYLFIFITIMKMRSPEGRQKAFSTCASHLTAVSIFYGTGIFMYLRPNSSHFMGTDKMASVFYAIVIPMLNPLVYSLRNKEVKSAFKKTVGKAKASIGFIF
# Chain of OR5AC1 (Homo sapiens) (P0C628 whole entry): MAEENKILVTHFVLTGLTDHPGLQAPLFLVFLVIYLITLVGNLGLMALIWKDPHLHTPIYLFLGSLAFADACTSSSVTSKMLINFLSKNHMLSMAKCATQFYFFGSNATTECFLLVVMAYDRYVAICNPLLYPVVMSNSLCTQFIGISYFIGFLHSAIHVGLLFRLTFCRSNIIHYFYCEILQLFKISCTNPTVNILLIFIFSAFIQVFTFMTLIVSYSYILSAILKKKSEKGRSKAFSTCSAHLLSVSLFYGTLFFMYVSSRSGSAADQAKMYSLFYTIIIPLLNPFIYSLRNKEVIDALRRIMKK
# Chain of OR5AL1 (Homo sapiens) (P0C617 whole entry): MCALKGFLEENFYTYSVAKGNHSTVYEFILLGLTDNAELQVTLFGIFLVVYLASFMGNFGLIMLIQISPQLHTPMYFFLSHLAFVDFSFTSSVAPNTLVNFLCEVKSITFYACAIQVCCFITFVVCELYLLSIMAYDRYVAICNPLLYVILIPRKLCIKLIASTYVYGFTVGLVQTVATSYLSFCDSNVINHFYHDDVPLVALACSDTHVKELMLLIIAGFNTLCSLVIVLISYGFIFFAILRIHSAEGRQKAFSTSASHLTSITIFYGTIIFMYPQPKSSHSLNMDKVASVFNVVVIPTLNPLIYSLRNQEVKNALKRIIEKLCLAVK
smiles,measurement,setting,value
CC(=O)c1cc2c(cc1C)C(C)(C)C(C)CC2(C)C (stereo not drawn),odorant receptor agonist call,OR5AN1 (Homo sapiens),inactive
Cc1c([N+](=O)[O-])c(C)c([N+](=O)[O-])c(C(C)(C)C)c1[N+](=O)[O-],odorant receptor agonist call,OR5AC1 (Homo sapiens),inactive
same,odorant receptor agonist call,OR5AC2 (Homo sapiens),inactive
same,odorant receptor agonist call,OR5AK2 (Homo sapiens),inactive
same,odorant receptor agonist call,OR5AL1 (Homo sapiens),inactive
same,odorant receptor agonist call,OR5AN1 (Homo sapiens),active
same,odorant receptor agonist call,OR5AP2 (Homo sapiens),inactive
same,odorant receptor agonist call,OR5AR1 (Homo sapiens),inactive
same,odorant receptor agonist call,OR5AS1 (Homo sapiens),inactive
same,odorant receptor agonist call,OR5AU1 (Homo sapiens),inactive
same,odorant receptor agonist call,OR5B12 (Homo sapiens),inactive
C=CCc1ccc(OC)cc1,odorant receptor agonist call,OR5AC2 (Homo sapiens),inactive
C=CCOC(=O)Cc1ccccc1,odorant receptor agonist call,OR5AC2 (Homo sapiens),inactive
same,odorant receptor agonist call,OR5AK2 (Homo sapiens),inactive
same,odorant receptor agonist call,OR5AN1 (Homo sapiens),inactive
same,odorant receptor agonist call,OR5AP2 (Homo sapiens),inactive
same,odorant receptor agonist call,OR5AR1 (Homo sapiens),inactive
same,odorant receptor agonist call,OR5AS1 (Homo sapiens),inactive
same,odorant receptor agonist call,OR5AU1 (Homo sapiens),inactive
same,odorant receptor agonist call,OR5B12 (Homo sapiens),inactive
O=Cc1ccccc1,odorant receptor agonist call,OR5AC2 (Homo sapiens),inactive
O=CC=Cc1ccccc1,odorant receptor agonist call,OR5AC2 (Homo sapiens),inactive
CC(=O)c1cc(C(C)(C)C)cc2c1CCC2(C)C,odorant receptor agonist call,OR5AN1 (Homo sapiens),inactive
